Consider 18 compounds from ChEMBL document CHEMBL1125725, “Potential antitumor agents. 61. Structure-activity relationships for in vivo colon 38 activity among disubstituted 9-oxo-9H-xanthene-4-acetic acids” (1991).

Where only a bound is given, the exact number is not on record here.

The subject of assay [1] is Mus musculus. Put plainly: Minimum dose required when administered intraperitoneally in mice as the sodium salt in water in a single dose. The class given is functional. In outline:
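The minimum dose giving the cited necrosis level in sc colon 38 tumors (4-8 mm) in BDF1 mice. It was taken from a full dose profile at 1.5-fold intervals, given as a single ip dose of the sodium salt in water. The ceiling was 750 mg/kg or the maximum tolerated dose, defined as the highest dose causing no deaths in 24 h. Tumor histology was read at 24 h.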

A further assay deals with MC-38. Put plainly: Antitumor activity against the subcutaneously implanted C38 colon tumor in mice. It counts as functional, Mus musculus. The arrangement: concentration or dose not given beside the values. In outline:
(§1)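 Colon 38 fragments were implanted sc in BDF1 mice and grown to 4-8 mm diameter. Each mouse then got a single ip dose of the sodium salt in water, with light excluded. Doses rose in 1.5-fold steps up to 750 mg/kg or the maximum tolerated dose. Tumors were removed 24 h later, formalin-fixed, and sections were stained with hematoxylin/eosin. Necrosis was scored: ++ >90%, + 50-90%, − <50%. Groups of five mice, with 2-3 independent determinations per dose.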

For assay [2], the system named is Mus musculus. Put plainly: Compound was evaluated in vivo, for antitumor activity, against the subcutaneously implanted C38 colon tumor in mice; 50-90%.
In assay [3] the test system is Mus musculus. The assay can be described thus: Compound was evaluated in vivo, for antitumor activity, against the subcutaneously implanted C38 colon tumor in mice; 50-90%. It counts as functional. In a few lines:
as §1

Turning to `O=C(O)Cc1cccc2c(=O)c3ccccc3oc12`, the “minimum dose giving tumor necrosis” value with Mus musculus [1] amounted to 220 mg/kg. Moreover, in the assay with MC-38, the Activity is recorded as above 90%.

Consider `O=C(O)Cc1cccc2c(=O)c3ccc(Cl)c(Cl)c3oc12`, for which the “minimum dose giving tumor necrosis” value in the assay with Mus musculus [1] came to 100 mg/kg. Further, the Activity in the assay with Mus musculus [2] is 50%. Regarding `Cc1c(F)ccc2c(=O)c3cccc(CC(=O)O)c3oc12`, in the assay with Mus musculus [1], the “minimum dose giving tumor necrosis” value is 45 mg/kg. In the assay on MC-38, this compound returned an Activity above 90%. For `COc1ccc2c(=O)c3cccc(CC(=O)O)c3oc2c1C`, the “minimum dose giving tumor necrosis” value with Mus musculus [1] was 30 mg/kg. The compound further had an Activity in the assay on MC-38 above 90%. On to `Cc1c(Cl)ccc2c(=O)c3cccc(CC(=O)O)c3oc12`, for which, in the assay with Mus musculus [1], the “minimum dose giving tumor necrosis” value worked out at 30 mg/kg. In the assay on MC-38, the Activity is listed as above 90%. For `Cc1ccc2c(=O)c3cccc(C)c3oc2c1CC(=O)O`, in that order: 45 mg/kg and above 90%.

As for `O=C(O)Cc1cccc2c(=O)c3cc4ccccc4cc3oc12`, the “minimum dose giving tumor necrosis” value with Mus musculus [1] turned out to be 330 mg/kg. The compound also yielded an Activity with Mus musculus [3] of 50%. With `Cc1cc(CC(=O)O)c2oc3c(C)cccc3c(=O)c2c1`, the “minimum dose giving tumor necrosis” value in the assay on Mus musculus [1] is 220 mg/kg. The Activity in the assay with MC-38 is on record as above 90%. For `O=C(O)Cc1cccc2c(=O)c3ccc4c(c3oc12)CCC4`, in that order: 45 mg/kg and above 90%. Take `Cc1c(N(C)C)ccc2c(=O)c3cccc(CC(=O)O)c3oc12`: in the assay on Mus musculus [1], the “minimum dose giving tumor necrosis” value amounted to 45 mg/kg. As for `Cc1c(Br)ccc2c(=O)c3cccc(CC(=O)O)c3oc12`, in the assay with Mus musculus [1], the “minimum dose giving tumor necrosis” value amounted to 45 mg/kg. In addition, the Activity in the assay on MC-38 is above 90%. For `O=C(O)Cc1cccc2c(=O)c3cccc(Cl)c3oc12`, in that order: 150 mg/kg and 90%. For `O=C(O)Cc1cccc2c(=O)cc(-c3ccccc3)oc12` [MITOFLAXONE], in that order: 330 mg/kg and above 90%.

In the case of `Cc1cccc2c(=O)c3cccc(CC(=O)O)c3oc12`, the “minimum dose giving tumor necrosis” value in the assay with Mus musculus [1] was determined as 30 mg/kg. The Activity in the assay on MC-38 is listed as above 90%. Regarding `O=C(O)Cc1cccc2c(=O)c3ccc4ccccc4c3oc12`, the “minimum dose giving tumor necrosis” value in the assay with Mus musculus [1] was 65 mg/kg. The compound also had an Activity with MC-38 above 90%. For the compound `Cc1ccc2c(=O)c3cccc(CC(=O)O)c3oc2c1Cl`, the “minimum dose giving tumor necrosis” value in the assay with Mus musculus [1] stood at 100 mg/kg. For the same compound, the Activity in the assay on MC-38 is listed as above 90%. Turning to `Cc1cccc2c(=O)c3c(C)ccc(CC(=O)O)c3oc12`, the “minimum dose giving tumor necrosis” value in the assay on Mus musculus [1] came out at 65 mg/kg. The Activity in the assay on MC-38 is listed as above 90%. On the same counts, the results for `Cc1ccc2c(=O)c3cccc(CC(=O)O)c3oc2c1C` [VADIMEZAN] are 30 mg/kg and above 90%.
